Activity calls are given as the source filed them. The calls are words filed in the database; no cut-off is given here. Bounds are passed on as bounds.

Holding throughout (format): functional, cell-based
The test system of test [1] is MCF7. Kind of test: Anticancer activity against human MCF7 cells assessed as cell survival after 72 hrs by MTT assay. Summed up:
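Estrogen receptor-positive human breast cancer line, tested by MTT cytotoxicity assay with chlorambucil as positive control.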

Test [2] deals with MDA-MB-468. Kind of test: Anticancer activity against human MDA-MB-468 cells assessed as cell survival after 72 hrs by MTT assay. The procedure, abridged: (§1)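 Estrogen receptor-negative human breast cancer lines, tested by MTT cytotoxicity assay with chlorambucil as positive control.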
The nature of test [3]: (§2) Anticancer activity against human MDA-MB-436 cells assessed as cell survival after 72 hrs by MTT assay. The following applies: MDA-MB-436, 72 h. The procedure, abridged:
(§3)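 Estrogen receptor-negative human breast cancer line, exposed to a range of concentrations for 72 h. MTT read-out is expressed as percent cell survival, with chlorambucil as positive control.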

The test system of test [4] is MDA-MB-231. Kind of test: Anticancer activity against human MDA-MB-231 cells assessed as cell survival after 72 hrs by MTT assay. Summed up: as §1
Test [5] concerns MDA-MB-436. The description is as §2. Summed up: as §3

For the compound `O=C(O)CCCc1ccc(N(CCCl)CCCl)cc1` [CHLORAMBUCIL], the outcome in test [1] and in test [2] was Active. Also, the IC50 is above 160 µM in test [3] and above 130 µM in test [4] (MDA-MB-231, 72 h).
Turning to `C[C@]12CC[C@@H]3c4ccc(O)cc4CC[C@H]3[C@@H]1C[C@@](CO)(CCCCNC(=O)CCCc1ccc(N(CCCl)CCCl)cc1)[C@@H]2O`, the outcome in test [1], in test [2] and in test [4] was Active. Also, in test [3], the 50% inhibitory concentration (IC50) was 40 µM.
For `COC(=O)[C@@]1(CCCCCCNC(=O)CCCc2ccc(N(CCCl)CCCl)cc2)C[C@H]2[C@@H]3CCc4cc(O)ccc4[C@H]3CC[C@]2(C)[C@H]1O`, the result in test [1] and in test [2] was inactive. The result in test [4] was Active.
Take `C[C@]12CC[C@@H]3c4ccc(O)cc4CC[C@H]3[C@@H]1C[C@@](CO)(CCCCCCCCNC(=O)CCCc1ccc(N(CCCl)CCCl)cc1)[C@@H]2O`: the result in test [1], in test [2], in test [5] and in test [4] was Active.
Turning to `C[C@]12CC[C@@H]3c4ccc(O)cc4CC[C@H]3[C@@H]1C[C@@](CO)(CCCCCCNC(=O)CCCc1ccc(N(CCCl)CCCl)cc1)[C@@H]2O`, the outcome in test [1], in test [2], in test [5] and in test [4] was Active.

The values are drawn from ChEMBL document CHEMBL1154940, “Design, synthesis and biological evaluation of estradiol-chlorambucil hybrids as anticancer agents” (Bioorg Med Chem Lett, 2010).
